Assay results collected from several papers.
Protocols differ between the studies behind these lines. pIC50: −log10 of the molar value.
Cell line: THP-1

Cc1ccc(S(=O)(=O)/C=C/C#N)cc1  pIC50 (TNF-α release; inhibitor; 17 h; LPS-stimulated): 5.91
Cc1cnc(-c2ccc(-c3ccc(NC(=O)Nc4c(F)cc(F)cc4F)cc3F)c3c2C(=O)NC3)[nH]1  pIC50 (cell growth or viability): 8.41
Cn1c(-c2nnc(NC(=O)c3cc4c([nH]c5ccccc54)c(-c4ccccc4)n3)s2)cc2ccccc21  pIC50 (cell growth or viability; MTT; 72 h): 4.85
CC(C)NC[C@@H](O)c1ccc(O)c(O)c1  pIC50 (TNF-α release; inhibitor; 17 h; LPS-stimulated): 7.15
CCn1c(-c2nnc(NC(=O)c3cc4c([nH]c5ccccc54)c(-c4ccc(C)cc4)n3)s2)cc2ccccc21  pIC50 (cell growth or viability; MTT; 72 h): 4.41
O=[N+]([O-])c1c[nH]nc1-c1nc(-c2ccc(Oc3ccc(I)cc3)cc2)no1  IC50 (cell growth or viability; LDH; 24 h): > 50 µg/mL
CC(C)(C)NCC(O)c1cc(O)cc(O)c1 (centres unmarked)  pIC50 (TNF-α release; inhibitor; 17 h; LPS-stimulated): 5.66
O=C(Nc1nnc(-c2cc3ccccc3[nH]2)s1)c1cc2c([nH]c3ccccc32)c(-c2ccc(F)cc2)n1  pIC50 (cell growth or viability; MTT; 72 h): 5.21
N[C@@H](CC(=O)N1CCN(C(c2ccc(F)cc2)c2ccc(F)cc2)CC1)C(=O)N1Cc2ccccc2C1  pIC50 (cell growth or viability; ATP luminescence; 48 h): 5.56
NCCc1c[nH]cn1  pIC50 (TNF-α release; inhibitor; ELISA; 17 h; LPS-stimulated): 6.15
CC[C@@H](C)[C@H](N)C(=O)N1Cc2ccccc2C1  pIC50 (cell growth or viability; ATP luminescence): 5.77
COc1cccc2c1C(=O)c1c(O)c3c(c(O)c1C2=O)C[C@@](O)(C(=O)CO)C[C@@H]3O[C@H]1C[C@H](N)[C@H](O)[C@H](C)O1  IC50 (cell growth or viability; MTT; 48 h): 2.7 µg/mL
CCn1c(-c2nnc(NC(=O)c3cc4c([nH]c5ccccc54)c(-c4cc(OC)c(OC)c(OC)c4)n3)s2)cc2ccccc21  pIC50 (cell growth or viability; MTT; 72 h): 4.40
Nc1ncc(-c2cnn(C3CCNCC3)c2)cc1-c1nnc(CC2CC2)o1  pIC50 (cell growth or viability; trypan blue; 72 h): 6.79
Cn1c(-c2nnc(NC(=O)c3cc4c([nH]c5ccccc54)c(-c4ccc(F)cc4)n3)s2)cc2ccccc21  pIC50 (cell growth or viability; MTT; 72 h): 4.48
O=C(/C=C/C=C/c1ccc2c(c1)OCO2)N1CCCCC1  IC50 (cell growth or viability; MTT; 48 h): > 50 µg/mL
NC[C@H](O)c1ccc(O)c(O)c1  pIC50 (TNF-α release; inhibitor; 17 h; LPS-stimulated): 7.00
O=C(O)c1ccc(CN2CCC(CN[C@@H]3C[C@H]3c3ccccc3)CC2)cc1  pIC50 (cell growth or viability; MTS; 6 days): < 4.30
COc1ccc(-c2nc(C(=O)Nc3nnc(-c4cc5ccccc5n4C)s3)cc3c2[nH]c2ccccc23)cc1  pIC50 (cell growth or viability; MTT; 72 h): 4.84
O=C(Nc1nc2ccccc2n1CCN1CCOCC1)c1cccc([N+](=O)[O-])c1  pIC50 (TNF-α release; inhibitor; 17 h; LPS-stimulated): 5.95
